Converted amounts (≈) assume the structure as drawn.
What was measured:
Type in all cases: functional
[1] = tested on: Enterococcus faecium; experiment: Antibacterial activity against Enterococcus faecium 14-2 after 18 to 24 hrs by two-fold serial dilution method
Method in brief: (§1)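 Twofold serial dilution in agar media against Gram-positive and Gram-negative strains. Plates incubated at 35 °C for 18–24 h. MIC read as the lowest compound concentration giving complete inhibition of bacterial growth.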

[2] = tested on: Klebsiella pneumoniae; experiment: Antibacterial activity against extended-spectrum beta-lactamase producing Klebsiella pneumoniae 14-18 after 18 to 24 hrs by two-fold serial dilution method; method in brief: as §1
[3] = tested on: Enterococcus faecium; experiment: Antibacterial activity against Enterococcus faecium 14-6 after 18 to 24 hrs by two-fold serial dilution method; method in brief: as §1
[4] = tested on: Staphylococcus epidermidis; experiment: Antibacterial activity against methicillin-resistant Staphylococcus epidermidis 14-21 after 18 to 24 hrs by two-fold serial dilution method
Method in brief: (§2)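 Agar media, standard twofold serial dilution. MIC is the lowest concentration giving complete inhibition of bacterial growth after incubation at 35 °C for 18–24 h. Ciprofloxacin and levofloxacin were run as comparators.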

[5] = tested on: Klebsiella pneumoniae; experiment: Antibacterial activity against extended-spectrum beta-lactamase producing Klebsiella pneumoniae 14-19 after 18 to 24 hrs by two-fold serial dilution method; method in brief: as §1
[6] = tested on: Staphylococcus epidermidis; experiment: Antibacterial activity against methicillin-resistant Staphylococcus epidermidis 14-39 after 18 to 24 hrs by two-fold serial dilution method; method in brief: as §2
[7] = tested on: Pseudomonas aeruginosa; experiment: Antibacterial activity against Pseudomonas aeruginosa 14-9 after 18 to 24 hrs by two-fold serial dilution method; method in brief: as §1
[8] = tested on: Escherichia coli; experiment: Antibacterial activity against Escherichia coli 14-2 after 18 to 24 hrs by two-fold serial dilution method; method in brief: as §1
[9] = tested on: Klebsiella pneumoniae; experiment: Antibacterial activity against extended-spectrum beta-lactamase producing Klebsiella pneumoniae 14-17 after 18 to 24 hrs by two-fold serial dilution method; method in brief: as §1
[10] = tested on: Klebsiella pneumoniae; experiment: Antibacterial activity against Klebsiella pneumoniae 14-2 after 18 to 24 hrs by two-fold serial dilution method; method in brief: as §1
[11] = tested on: Staphylococcus epidermidis; experiment: Antibacterial activity against methicillin-resistant Staphylococcus epidermidis 14-22 after 18 to 24 hrs by two-fold serial dilution method; method in brief: as §2
[12] = tested on: Enterococcus faecalis; experiment: Antibacterial activity against Enterococcus faecalis 14-2 after 18 to 24 hrs by two-fold serial dilution method; method in brief: as §1
[13] = tested on: Pseudomonas aeruginosa; experiment: Antibacterial activity against Pseudomonas aeruginosa 14-14 after 18 to 24 hrs by two-fold serial dilution method; method in brief: as §1
[14] = tested on: Klebsiella pneumoniae; experiment: Antibacterial activity against Klebsiella pneumoniae 14-4 after 18 to 24 hrs by two-fold serial dilution method; method in brief: as §1
[15] = tested on: Escherichia coli; experiment: Antibacterial activity against extended-spectrum beta-lactamase producing Escherichia coli 14-2 after 18 to 24 hrs by two-fold serial dilution method; method in brief: as §1
[16] = tested on: Staphylococcus aureus; experiment: Antibacterial activity against methicillin-sensitive Staphylococcus aureus 14-1 after 18 to 24 hrs by two-fold serial dilution method; method in brief: as §1
[17] = tested on: Staphylococcus aureus; experiment: Antibacterial activity against Staphylococcus aureus CMCC 26003 after 18 to 24 hrs by two-fold serial dilution method; method in brief: as §1
[18] = tested on: Staphylococcus aureus; experiment: Antibacterial activity against methicillin-resistant Staphylococcus aureus 14-5 after 18 to 24 hrs by two-fold serial dilution method; method in brief: as §2
[19] = tested on: Staphylococcus epidermidis; experiment: Antibacterial activity against methicillin-sensitive Staphylococcus epidermidis 14-2 after 18 to 24 hrs by two-fold serial dilution method; method in brief: as §1
[20] = tested on: Escherichia coli; experiment: Antibacterial activity against Escherichia coli 14-1 after 18 to 24 hrs by two-fold serial dilution method; method in brief: as §1
[21] = tested on: Pseudomonas aeruginosa; experiment: Antibacterial activity against Pseudomonas aeruginosa 14-16 after 18 to 24 hrs by two-fold serial dilution method; method in brief: as §1
[22] = tested on: Klebsiella pneumoniae; experiment: Antibacterial activity against Klebsiella pneumoniae 14-3 after 18 to 24 hrs by two-fold serial dilution method; method in brief: as §1
[23] = tested on: Enterococcus faecalis; experiment: Antibacterial activity against Enterococcus faecalis 14-1 after 18 to 24 hrs by two-fold serial dilution method; method in brief: as §1
[24] = tested on: Staphylococcus aureus; experiment: Antibacterial activity against methicillin-sensitive Staphylococcus aureus 14-3 after 18 to 24 hrs by two-fold serial dilution method; method in brief: as §1
[25] = tested on: Escherichia coli; experiment: Antibacterial activity against extended-spectrum beta-lactamase producing Escherichia coli 14-1 after 18 to 24 hrs by two-fold serial dilution method; method in brief: as §1
[26] = tested on: Staphylococcus aureus; experiment: Antibacterial activity against methicillin-resistant Staphylococcus aureus 14-4 after 18 to 24 hrs by two-fold serial dilution method; method in brief: as §2
[27] = tested on: Enterococcus faecium; experiment: Antibacterial activity against Enterococcus faecium 14-5 after 18 to 24 hrs by two-fold serial dilution method; method in brief: as §1
[28] = tested on: Staphylococcus epidermidis; experiment: Antibacterial activity against methicillin-resistant Staphylococcus epidermidis 14-37 after 18 to 24 hrs by two-fold serial dilution method; method in brief: as §2
[29] = tested on: Pseudomonas aeruginosa; experiment: Antibacterial activity against Pseudomonas aeruginosa ATCC 27853 after 18 to 24 hrs by two-fold serial dilution method; method in brief: as §1
[30] = tested on: Staphylococcus aureus; experiment: Antibacterial activity against methicillin-sensitive Staphylococcus aureus 14-4 after 18 to 24 hrs by two-fold serial dilution method; method in brief: as §1
[31] = tested on: Streptococcus pneumoniae; experiment: Antibacterial activity against methicillin-resistant Streptococcus pneumoniae ATCC 19615 after 18 to 24 hrs by two-fold serial dilution method; method in brief: as §2
[32] = tested on: Klebsiella pneumoniae; experiment: Antibacterial activity against Klebsiella pneumoniae 14-1 after 18 to 24 hrs by two-fold serial dilution method; method in brief: as §1
[33] = tested on: Pseudomonas aeruginosa; experiment: Antibacterial activity against Pseudomonas aeruginosa 14-15 after 18 to 24 hrs by two-fold serial dilution method; method in brief: as §1
[34] = tested on: Escherichia coli; experiment: Antibacterial activity against Escherichia coli ATCC 25922 after 18 to 24 hrs by two-fold serial dilution method; method in brief: as §1

Structure (SMILES): CCO/N=C1/CN(c2nc3c(cc2F)c(=O)c(C(=O)O)cn3C2CC2)CC1CNC1CC1 (configuration not stated)
- MIC [1]: 32 µg/mL (≈ 72.2 µM)
- MIC [2]: 8 µg/mL (≈ 18 µM)
- MIC [3]: 8 µg/mL (≈ 18 µM)
- MIC [4]: 16 µg/mL (≈ 36.1 µM)
- MIC [5]: 8 µg/mL (≈ 18 µM)
- MIC [6]: 16 µg/mL (≈ 36.1 µM)
- MIC [7]: 8 µg/mL (≈ 18 µM)
- MIC [8]: 128 µg/mL (≈ 289 µM)
- MIC [9]: 8 µg/mL (≈ 18 µM)
- MIC [10]: 32 µg/mL (≈ 72.2 µM)
- MIC [11]: 16 µg/mL (≈ 36.1 µM)
- MIC [12]: 0.125 µg/mL (≈ 0.282 µM)
- MIC [13]: 32 µg/mL (≈ 72.2 µM)
- MIC [14]: 128 µg/mL (≈ 289 µM)
- MIC [15]: 128 µg/mL (≈ 289 µM)
- MIC [16]: 8 µg/mL (≈ 18 µM)
- MIC [17]: < 0.008 µg/mL
- MIC [18]: 8 µg/mL (≈ 18 µM)
- MIC [19]: 128 µg/mL (≈ 289 µM)
- MIC [20]: 128 µg/mL (≈ 289 µM)
- MIC [21]: 16 µg/mL (≈ 36.1 µM)
- MIC [22]: 128 µg/mL (≈ 289 µM)
- MIC [23]: 64 µg/mL (≈ 144 µM)
- MIC [24]: 8 µg/mL (≈ 18 µM)
- MIC [25]: 8 µg/mL (≈ 18 µM)
- MIC [26]: 128 µg/mL (≈ 289 µM)
- MIC [27]: 16 µg/mL (≈ 36.1 µM)
- MIC [28]: 32 µg/mL (≈ 72.2 µM)
- MIC [29]: 8 µg/mL (≈ 18 µM)
- MIC [30]: 8 µg/mL (≈ 18 µM)
- MIC [31]: 2 µg/mL (≈ 4.51 µM)
- MIC [32]: 32 µg/mL (≈ 72.2 µM)
- MIC [33]: 32 µg/mL (≈ 72.2 µM)
- MIC [34]: 2 µg/mL (≈ 4.51 µM)

Structure (SMILES): C[C@H]1COc2c(N3CCN(C)CC3)c(F)cc3c(=O)c(C(=O)O)cn1c23.C[C@H]1COc2c(N3CCN(C)CC3)c(F)cc3c(=O)c(C(=O)O)cn1c23.O [LEVOFLOXACIN]
- MIC [1]: 32 µg/mL
- MIC [3]: 64 µg/mL
- MIC [4]: 64 µg/mL
- MIC [5]: 64 µg/mL
- MIC [6]: 64 µg/mL
- MIC [7]: 0.5 µg/mL
- MIC [8]: 8 µg/mL
- MIC [10]: 8 µg/mL
- MIC [11]: 32 µg/mL
- MIC [12]: 1 µg/mL
- MIC [14]: 16 µg/mL
- MIC [15]: 8 µg/mL
- MIC [16]: 8 µg/mL
- MIC [17]: 0.25 µg/mL
- MIC [18]: 8 µg/mL
- MIC [19]: > 128 µg/mL
- MIC [20]: 8 µg/mL
- MIC [22]: 32 µg/mL
- MIC [23]: 128 µg/mL
- MIC [24]: 0.125 µg/mL
- MIC [25]: 4 µg/mL
- MIC [26]: 64 µg/mL
- MIC [27]: 64 µg/mL
- MIC [28]: 64 µg/mL
- MIC [30]: 0.5 µg/mL
- MIC [32]: 16 µg/mL
- MIC [34]: 0.125 µg/mL

Structure (SMILES): O=C(O)c1cn(C2CC2)c2cc(N3CCNCC3)c(F)cc2c1=O [CIPROFLOXACIN]
- MIC [1]: 32 µg/mL (≈ 96.6 µM)
- MIC [2]: 0.5 µg/mL (≈ 1.51 µM)
- MIC [3]: > 128 µg/mL
- MIC [4]: 64 µg/mL (≈ 193 µM)
- MIC [5]: 64 µg/mL (≈ 193 µM)
- MIC [6]: 128 µg/mL (≈ 386 µM)
- MIC [9]: 0.5 µg/mL (≈ 1.51 µM)
- MIC [10]: 16 µg/mL (≈ 48.3 µM)
- MIC [11]: 128 µg/mL (≈ 386 µM)
- MIC [12]: 1 µg/mL (≈ 3.02 µM)
- MIC [13]: 1 µg/mL (≈ 3.02 µM)
- MIC [14]: 32 µg/mL (≈ 96.6 µM)
- MIC [16]: 32 µg/mL (≈ 96.6 µM)
- MIC [17]: 0.5 µg/mL (≈ 1.51 µM)
- MIC [19]: > 128 µg/mL
- MIC [21]: 1 µg/mL (≈ 3.02 µM)
- MIC [22]: > 128 µg/mL
- MIC [23]: 64 µg/mL (≈ 193 µM)
- MIC [26]: > 128 µg/mL
- MIC [27]: 128 µg/mL (≈ 386 µM)
- MIC [28]: 128 µg/mL (≈ 386 µM)
- MIC [30]: 0.5 µg/mL (≈ 1.51 µM)
- MIC [31]: 2 µg/mL (≈ 6.04 µM)
- MIC [32]: 32 µg/mL (≈ 96.6 µM)
- MIC [33]: 1 µg/mL (≈ 3.02 µM)
- MIC [34]: < 0.008 µg/mL
